Assay results taken from PMC11897355 (Nature Communications, 2025).
Substitutions are numbered along the chain they refer to. Entries after “also recorded” stand apart in the source; their conditions may differ.

Key:
GlyT1 = conditions: rat primary neurons; cited from earlier work
L422T GlyT1 mutant = molecular target: T1, L422T GlyT1 mutant (Homo sapiens, UniProt P48067, L476T); assay: [3H]glycine uptake inhibition assay, GlyT1 L422T mutant; format: cell-based
T1 sequence (P48067 1-652 isoform P48067-3 L422T): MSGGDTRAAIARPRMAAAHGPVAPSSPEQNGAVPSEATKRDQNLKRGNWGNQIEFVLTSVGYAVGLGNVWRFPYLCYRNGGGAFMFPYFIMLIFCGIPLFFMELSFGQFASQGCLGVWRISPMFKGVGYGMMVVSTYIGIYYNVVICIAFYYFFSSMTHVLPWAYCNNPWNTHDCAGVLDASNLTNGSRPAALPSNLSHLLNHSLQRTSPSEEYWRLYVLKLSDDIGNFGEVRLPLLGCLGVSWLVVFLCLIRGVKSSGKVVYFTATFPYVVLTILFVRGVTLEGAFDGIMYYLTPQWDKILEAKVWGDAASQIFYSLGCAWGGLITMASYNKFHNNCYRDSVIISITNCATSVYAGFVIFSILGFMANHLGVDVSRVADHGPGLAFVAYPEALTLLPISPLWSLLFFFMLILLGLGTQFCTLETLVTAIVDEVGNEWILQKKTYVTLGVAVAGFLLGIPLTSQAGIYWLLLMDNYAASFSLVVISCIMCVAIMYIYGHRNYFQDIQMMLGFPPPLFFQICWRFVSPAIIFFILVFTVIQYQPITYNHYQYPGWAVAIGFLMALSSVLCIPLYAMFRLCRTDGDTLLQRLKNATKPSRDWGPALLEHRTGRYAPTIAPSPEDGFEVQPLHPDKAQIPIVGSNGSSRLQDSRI
Summary of the method: (§1)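 HEK-293F cells (2.5 × 10^6/mL) infected with baculovirus carrying wild-type or sequence-verified mutant human GlyT1. Cells collected after 15 h and washed in HEPES-Tris pH 7.4 uptake buffer, then preincubated 10 min with graded inhibitor. Uptake ran 1 min at 25 °C with 25 μM [3H]glycine/unlabeled glycine (1:2500). Two cold washes, lysis in 1% Triton X-100, scintillation counting. Uptake normalized to untreated cells. Three independent experiments in triplicate; IC50 fitted to mean data.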

G319S GlyT1 mutant = molecular target: T2, G319S GlyT1 mutant (Homo sapiens, UniProt P48067, G373S); assay: [3H]glycine uptake inhibition assay, GlyT1 G319S mutant; format: cell-based
T2 sequence (P48067 1-652 isoform P48067-3 G319S): T1 sequence (P48067 1-652 isoform P48067-3 L422T) with G319S, T422L
Summary of the method: as §1

wild-type GlyT1 = molecular target: T3, wild-type GlyT1 (Homo sapiens, UniProt P48067); assay: [3H]glycine uptake inhibition assay, wild-type GlyT1 in HEK-293F cells; format: cell-based; conditions: IC50, [3H]glycine uptake
T3 sequence (P48067 1-652 isoform P48067-3): T1 sequence (P48067 1-652 isoform P48067-3 L422T) with T422L
Summary of the method: as §1

HEK-293F cells = assay: Cholesterol quantification after MβCD or wsCHOL treatment; format: cell-based, human
WT GlyT1 [1] = assay: Cell surface biotinylation and immunoblot; format: cell-based, human; conditions: 2.5 mg/mL and 3.5 mg/mL MβCD
WT GlyT1 [2] = molecular target: T4, WT GlyT1 (Homo sapiens, UniProt P48067); assay: [3H]glycine kinetic uptake assay, WT GlyT1; format: cell-based
T4 sequence (P48067 1-652 isoform P48067-3): T1 sequence (P48067 1-652 isoform P48067-3 L422T) with T422L

wild-type GlyT2 [3] = molecular target: T5, wild-type GlyT2 (Homo sapiens, UniProt Q9Y345); assay: [3H]glycine uptake inhibition assay, wild-type GlyT2; format: cell-based
T5 sequence (Q9Y345 1-797): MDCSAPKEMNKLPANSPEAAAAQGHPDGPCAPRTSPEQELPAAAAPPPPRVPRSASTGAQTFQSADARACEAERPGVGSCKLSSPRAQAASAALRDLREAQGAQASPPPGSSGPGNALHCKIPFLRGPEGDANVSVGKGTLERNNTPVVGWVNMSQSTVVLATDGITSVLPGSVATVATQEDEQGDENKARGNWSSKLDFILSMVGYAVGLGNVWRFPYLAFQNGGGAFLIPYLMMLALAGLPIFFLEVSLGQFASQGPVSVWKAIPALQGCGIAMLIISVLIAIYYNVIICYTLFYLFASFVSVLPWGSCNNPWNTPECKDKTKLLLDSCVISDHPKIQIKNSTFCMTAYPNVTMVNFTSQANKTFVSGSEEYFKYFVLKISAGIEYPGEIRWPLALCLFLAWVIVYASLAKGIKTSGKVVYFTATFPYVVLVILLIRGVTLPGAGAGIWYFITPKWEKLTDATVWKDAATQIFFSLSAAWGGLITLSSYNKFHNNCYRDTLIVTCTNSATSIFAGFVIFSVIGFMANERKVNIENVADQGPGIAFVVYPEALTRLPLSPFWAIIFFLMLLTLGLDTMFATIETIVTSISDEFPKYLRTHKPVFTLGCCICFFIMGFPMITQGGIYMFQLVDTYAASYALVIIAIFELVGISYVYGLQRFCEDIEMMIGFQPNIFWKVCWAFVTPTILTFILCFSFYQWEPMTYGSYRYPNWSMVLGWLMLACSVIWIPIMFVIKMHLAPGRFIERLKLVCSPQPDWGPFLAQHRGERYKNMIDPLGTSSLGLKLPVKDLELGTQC

S479G GlyT2 mutant = molecular target: T6, S479G GlyT2 mutant (Homo sapiens, UniProt Q9Y345, S479G); assay: [3H]glycine uptake inhibition assay, GlyT2 S479G mutant; format: cell-based
T6 sequence (Q9Y345 1-797 S479G): T5 sequence (Q9Y345 1-797) with S479G

wild-type GlyT2 [4] = molecular target: T5, wild-type GlyT2; conditions: cited from earlier work

C[C@@H](Oc1ccc(S(C)(=O)=O)cc1C(=O)N1C[C@@H]2C[C@]2(c2cc(C(F)(F)F)on2)C1)C(F)(F)F [iclepertin]
IC50 (GlyT1): 0.0052 ± 0.0012 µM
IC50 (L422T GlyT1 mutant): 5.25 ± 0.33 µM
inhibition of G319S mutant (G319S GlyT1 mutant): not inhibited; also recorded: no visible inhibition effect
IC50 (wild-type GlyT1; wild-type GlyT1): 0.162 ± 0.0196 µM

Methyl-β-cyclodextrin [MβCD]
decrease of cholesterol content on the membrane (HEK-293F cells; 2.5 mg/mL MβCD): 10%
decrease of cholesterol content on the membrane (HEK-293F cells; 3.5 mg/mL MβCD): 20%
effect on surface expression of GlyT1 (WT GlyT1 [1]): without altering the surface expression
reduction of Vmax compared to WT GlyT1 (WT GlyT1 [2]; 2.5 mg/mL MβCD): about 19.6%
reduction of Vmax compared to WT GlyT1 (WT GlyT1 [2]; 3.5 mg/mL MβCD): ~26.7%
effect on Km values (WT GlyT1 [2]; 2.5 and 3.5 mg/mL MβCD): remained relatively unaffected

CNCC(=O)O [sarcosine, N-methyl glycine]
sensitivity of WT GlyT2 to inhibition (wild-type GlyT2 [3]): not sensitive
susceptibility of S479G GlyT2 to inhibition (S479G GlyT2 mutant): susceptibility similar to that of WT GlyT1
inhibition of GlyT1 versus GlyT2 (wild-type GlyT2 [4]): can inhibit GlyT1 but not GlyT2
IC50 (G319S GlyT1 mutant): 18600 ± 1550 µM
reduction of inhibitory potency on G319S compared to WT GlyT1 (G319S GlyT1 mutant): ~ 200 fold
IC50 (wild-type GlyT1; wild-type GlyT1, mean ± S.E.M.): 96.8 ± 13.7 µM

NCC(=O)O [glycine]
Km (WT GlyT1 [2]; WT GlyT1, untreated cells): 126 µM
